Published values pooled from the literature.
Converted amounts (≈) assume the structure as drawn.

SMILES | target or system | assay | test system | conditions | measurement | result
CCOC(=O)c1ccc(-n2c(C)cc(/C=C/c3ccc(OCC)cc3)c(C#N)c2=O)cc1 | HepG2 | cell growth or viability, MTT |  | 25 µM, 24 h | viability | 72%
Cc1ccc(CNC(=O)c2c(N)sc3c2CCCC3)cc1 | Mycobacterium tuberculosis | microbial growth, resazurin | H37RV |  | MIC | 333 µM (≈ 100 µg/mL)
CCOC(=O)c1ccc(-n2c(C)cc(C)c(C#N)c2=O)cc1 | HepG2 | cell growth or viability, MTT |  | 1.56 µM, 24 h | viability | 100%
Nc1sc(-c2ccccc2)cc1C(=O)NCc1ccccc1 | Mycobacterium tuberculosis | microbial growth, resazurin | H37RV |  | MIC | 325 µM (≈ 100 µg/mL)
c1ccc(C2CCN(c3nc(-c4cnn5cccnc45)nc4ccccc34)C2)nc1 (stereo not shown) | Trypanosoma cruzi | parasite growth, imaging | U2OS | intracellular, amastigote | IC50 | 1.11 µM
COc1ccc(NCC(=O)Nc2c(C#N)sc(Nc3ccccc3)c2C(=O)Nc2ccc(OC)cc2)cc1 | HepG2 | cell growth or viability, SRB |  | 10 nM, 48 h | viability | 91.1%
Fc1cccc(F)c1-c1nc(N2CCC(c3ccccn3)C2)c2ccccc2n1 (stereo not shown) | Trypanosoma cruzi | parasite growth, imaging | U2OS | intracellular, amastigote | IC50 | 9.7 µM
COc1ccc(NC(=O)c2c(Nc3ccccc3)sc(C(=O)NN=Cc3ccc(Cl)cc3)c2NC(C)=O)cc1 | HepG2 | cell growth or viability, SRB |  | 0.1 µM, 48 h | viability | 92.3%
CCOC(=O)c1c(NC(=O)c2c(F)c(F)c(F)c(F)c2F)sc2c1CCCC2 | Mycobacterium tuberculosis | microbial growth, resazurin | H37RV |  | MIC | < 50 µM
COc1ccc(NC(=O)c2c(Nc3ccccc3)sc(C#N)c2NC(=O)CNc2ccc(O)cc2)cc1 | HepG2 | cell growth or viability, SRB |  | 1 µM, 48 h | viability | 77.2%
CCN1CCc2c(sc(N)c2C(=O)NCc2ccccc2)C1 | Mycobacterium tuberculosis | microbial growth, resazurin | H37RV |  | MIC | > 300 µM
N#Cc1ccccc1-c1nc(N2CCC(c3ccccn3)C2)c2ccccc2n1 (stereo not shown) | Trypanosoma cruzi | parasite growth, imaging | U2OS | intracellular, amastigote | IC50 | 5.86 µM
COc1ccc(NC(=O)c2c(Nc3ccccc3)sc(C#N)c2NC(=O)CNc2ccc(Cl)cc2)cc1 | HepG2 | cell growth or viability, SRB |  | 1 nM, 48 h | viability | 99.1%
